Reference: ChEMBL document CHEMBL1140328, “Synthesis and mechanism of action studies of a series of norindenoisoquinoline topoisomerase I poisons reveal an inhibitor with a flipped orientation in the ternary DNA-enzyme-inhibitor complex as determined by X-ray crystallographic analysis” (2005)

Assays:
[1] = Concentration required to inhibit the growth of human Ovarian OVCAR cells; type: functional
Method in brief: (§1)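 NCI screen of about 55 human cancer cell lines; GI50 per cell line over a test range of 10⁻⁸ to 10⁻⁴ M. Mean graph midpoint is the average GI50 across all lines tested, with values outside the range set to 10⁻⁸ or 10⁻⁴ M.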

[2] = Concentration required to inhibit the growth of human Breast MDA-MB-435 cells; type: functional; method in brief: as §1
[3] = Concentration required to inhibit the growth of human Prostate DU-145 cells; type: functional; method in brief: as §1
[4] = biological target: T1, DNA topoisomerase 1 (Homo sapiens) (UniProt P11387); assay: Topoisomerase-I mediated DNA Cleavage activity at 30 degree C for 30 min relative to NSC 314622; Range = 25-75%
T1 sequence (whole entry): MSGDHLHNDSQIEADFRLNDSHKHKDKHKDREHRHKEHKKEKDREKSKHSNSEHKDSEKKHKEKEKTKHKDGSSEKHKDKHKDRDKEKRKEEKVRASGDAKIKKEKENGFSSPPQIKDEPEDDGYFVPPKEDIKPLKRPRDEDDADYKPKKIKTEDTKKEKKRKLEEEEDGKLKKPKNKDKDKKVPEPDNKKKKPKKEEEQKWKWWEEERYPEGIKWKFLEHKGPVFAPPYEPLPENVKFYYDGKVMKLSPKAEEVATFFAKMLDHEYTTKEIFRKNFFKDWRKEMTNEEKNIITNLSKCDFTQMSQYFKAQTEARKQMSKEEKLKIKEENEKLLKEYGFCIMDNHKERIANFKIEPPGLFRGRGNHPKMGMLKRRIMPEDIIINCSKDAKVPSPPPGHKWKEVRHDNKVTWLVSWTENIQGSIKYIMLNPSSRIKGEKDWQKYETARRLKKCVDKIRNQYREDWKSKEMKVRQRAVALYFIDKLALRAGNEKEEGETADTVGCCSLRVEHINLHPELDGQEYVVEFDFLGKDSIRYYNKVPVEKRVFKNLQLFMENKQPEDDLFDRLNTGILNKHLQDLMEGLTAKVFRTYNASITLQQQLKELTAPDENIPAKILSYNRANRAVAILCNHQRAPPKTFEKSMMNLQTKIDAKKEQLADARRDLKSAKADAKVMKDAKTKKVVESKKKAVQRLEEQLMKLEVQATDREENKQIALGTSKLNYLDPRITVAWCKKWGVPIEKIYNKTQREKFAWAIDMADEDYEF

[5] = Concentration required to inhibit the growth of human Renal SN12C cells; type: functional; method in brief: as §1
[6] = Concentration required to inhibit the growth of human Lung HOP-62 cells; type: functional; method in brief: as §1
[7] = Concentration required to inhibit the growth of human Colon […] cells; type: functional; method in brief: as §1
[8] = Concentration required to inhibit the growth of human Melanoma UACC-62 cells; type: functional; method in brief: as §1
[9] = biological target: T1, DNA topoisomerase 1 (Homo sapiens); assay: Topoisomerase-I mediated DNA Cleavage activity at 30 degree C for 30 min relative to NSC 314622; Range = 75-175%
[10] = Concentration required to inhibit the growth of human CNSSF-539 cells; type: functional; method in brief: as §1
[11] = Concentration required to inhibit the growth of human OvarianOVCAR cells; type: functional; method in brief: as §1
[12] = Concentration required to inhibit the growth of human ColonHCT-11 cells; type: functional
Method in brief: (§2)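 Assayed in the National Cancer Institute screen, a panel of approximately 55 human cancer cell lines. Compounds were tested over a concentration range of 10⁻⁸ to 10⁻⁴ molar, and growth inhibition was expressed as GI₅₀ for each cell line.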

[13] = Concentration required to inhibit the growth of human LungHOP-62 cells; type: functional; method in brief: as §2
[14] = Concentration required to inhibit the growth of human prostate DU-145 cells; type: functional; method in brief: as §1
[15] = Concentration required to inhibit the growth of human ProstateDU-145 cells; type: functional; details: DU-145; method in brief: as §1

COc1cc2c3c(n(C)c(=O)c2cc1OC)-c1cc2c(cc1C3=O)OCO2
GI50 [1]: 73 µM
GI50 [2]: 96 µM
GI50 [3]: 37 µM
Cleavage [4]: 75%
GI50 [5]: 68 µM
GI50 [6]: 1.3 µM
GI50 [7]: 35 µM
GI50 [8]: 4.2 µM

COc1cc2c(cc1OC)-c1ncc3cc4c(cc3c1C2)OCO4
GI50 [1]: 61.2 µM
GI50 [2]: 63.4 µM
Cleavage [9]: 175%
GI50 [3]: 25.3 µM
GI50 [5]: > 100 µM
GI50 [7]: 11.1 µM
GI50 [8]: > 100 µM
GI50 [10]: 23.4 µM

COc1cc2c(c(OC)c1OC)-c1ncc3c(OC)c(OC)c(OC)cc3c1C2
GI50 [1]: 21.5 µM
GI50 [2]: 23 µM
GI50 [3]: 29.6 µM
Cleavage [4]: 75%
GI50 [5]: 20.3 µM
GI50 [6]: 28.5 µM
GI50 [7]: 27.8 µM
GI50 [8]: 21.1 µM

COc1cc2cnc3c(c2cc1OC)Cc1cc2c(cc1-3)OCO2
GI50 [2]: < 0.01 µM
Cleavage [9]: 175%
GI50 [3]: 0.0281 µM
GI50 [5]: > 100 µM
GI50 [6]: 0.0721 µM
GI50 [7]: > 100 µM
GI50 [8]: < 0.01 µM
GI50 [10]: < 0.01 µM

COc1cc2c(c(OC)c1OC)-c1ncc3cc(OC)c(OC)c(OC)c3c1C2
GI50 [11]: 19.1 µM
GI50 [2]: 20.8 µM
GI50 [3]: 26.6 µM
GI50 [5]: 17.6 µM
GI50 [6]: 35.4 µM
GI50 [7]: 33.5 µM
GI50 [8]: 17.4 µM

COc1cc2c(cc1OC)-c1ncc3c(OC)ccc(OC)c3c1C2
GI50 [1]: 15.4 µM
GI50 [2]: 23.4 µM
GI50 [3]: 28.1 µM
GI50 [5]: 14.8 µM
GI50 [6]: 21.4 µM
GI50 [7]: 17.8 µM
GI50 [8]: 18 µM
GI50 [10]: 14 µM

CC[C@@]1(O)C(=O)OCc2c1cc1n(c2=O)Cc2cc3ccccc3nc2-1 [CAMPTOTHECIN]
GI50 [11]: 0.22 µM
GI50 [10]: 0.01 µM
GI50 [12]: 0.03 µM
GI50 [13]: 0.01 µM

COc1cc2c(cc1OC)-c1ncc3c(OC)c(OC)c(OC)cc3c1C2
GI50 [1]: 0.529 µM
Cleavage [4]: 75%
GI50 [6]: 16 µM
GI50 [7]: 8.81 µM
GI50 [8]: 3.84 µM

COc1ccc(OC)c2c3c(ncc12)-c1cc2c(cc1C3)OCO2
GI50 [1]: 26.9 µM
GI50 [2]: > 100 µM
GI50 [3]: 48.4 µM
Cleavage [4]: 75%
GI50 [5]: > 100 µM
GI50 [6]: < 0.01 µM
GI50 [7]: 0.249 µM
GI50 [8]: > 100 µM

COc1cc2c(cc1OC)-c1ncc3cc(OC)c(OC)cc3c1C2
GI50 [1]: > 50 µM
GI50 [2]: > 50 µM
GI50 [3]: > 50 µM
Cleavage [4]: 75%
GI50 [5]: > 50 µM
GI50 [7]: > 50 µM
GI50 [8]: > 50 µM
GI50 [10]: > 50 µM

COc1cc2c(cc1OC)-c1ncc3cc(OC)c(OC)c(OC)c3c1C2
GI50 [1]: 15.9 µM
GI50 [2]: 16.2 µM
GI50 [3]: 21.7 µM
GI50 [5]: 14.4 µM
GI50 [6]: 34.8 µM
GI50 [7]: 31.8 µM
GI50 [8]: 7.42 µM
GI50 [10]: 14 µM

COc1cc2c3c(ncc2c(OC)c1OC)-c1cc2c(cc1C3)OCO2
GI50 [2]: > 100 µM
Cleavage [4]: 75%
GI50 [14]: 26.9 µM
GI50 [7]: 22.1 µM

COc1cc2cnc3c(c2c(OC)c1OC)Cc1cc2c(cc1-3)OCO2
GI50 [1]: 0.403 µM
GI50 [2]: 0.178 µM
Cleavage [4]: 75%
GI50 [5]: 0.602 µM
GI50 [6]: 0.234 µM
GI50 [7]: 0.0694 µM
GI50 [15]: > 100 µM
GI50 [8]: 0.439 µM
GI50 [10]: 0.869 µM

c1c2c(cc3c1OCO3)-c1ncc3cc4c(cc3c1C2)OCO4
GI50 [1]: 0.0232 µM
GI50 [2]: < 0.01 µM
Cleavage [4]: 75%
GI50 [5]: 0.0414 µM
GI50 [6]: 0.227 µM
GI50 [7]: 0.283 µM
GI50 [8]: 0.19 µM
GI50 [10]: 0.598 µM

COc1cc2c(c(OC)c1OC)-c1ncc3cc4c(cc3c1C2)OCO4
GI50 [1]: 15.5 µM
GI50 [2]: 13.2 µM
GI50 [3]: 23.2 µM
GI50 [5]: 13.4 µM
GI50 [6]: 21.7 µM
GI50 [7]: 18.8 µM
GI50 [8]: 19.3 µM
